Results: ChEMBL document CHEMBL1132304, “Characterization of "mini-nucleotides" as P2X receptor agonists in rat cardiomyocyte cultures. An integrated synthetic, biochemical, and theoretical study” (1999)
Active and inactive are the calls of the source. The rule behind the calls is not given here.

Columns and labels:
Rattus norvegicus [1] = organism: Rattus norvegicus; experiment: In vitro effect on intracellular ca++ elevation was determined in comparison to the ATP at 10 uM on rat cardiomyocytes; Not active; assay type: functional
In short: (§1)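 Cultured neonatal rat cardiomyocytes (3-5 days in vitro) on coverglasses were loaded with indo-1, and [Ca²⁺]i was estimated by the 405/495 nm emission ratio method under UV epifluorescence. Ligand was added at 100 µM, with ATP 10 µM as reference. The read-out was [Ca²⁺]i elevation in nM above the 100 nM basal level, from 2-3 experiments.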

Rattus norvegicus [2] = organism: Rattus norvegicus; experiment: Inhibition of Ca++ elevation was determined in CPX treated cardiac cells in rat; No inhibition; assay type: functional, cell-based
Rattus norvegicus [3] = organism: Rattus norvegicus; experiment: Inhibition of Ca++ elevation was determined in PPADS treated cardiac cells in rat; Complete inhibition; assay type: functional, cell-based
Rattus norvegicus [4] = organism: Rattus norvegicus; experiment: In vitro effect on intracellular ca++ elevation in comparison to the ATP at 10 uM on rat cardiomyocytes.; assay type: functional; in short: as §1
Rattus norvegicus [5] = organism: Rattus norvegicus; experiment: Compound was evaluated 1 min after drug application on rat cardiomyocytes; assay type: functional; parameters: concentration or dose not given beside the values
In short: (§2)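 Neonatal rat cardiomyocyte cultures (3-5 days in vitro, spontaneously contracting monolayers on collagen/gelatin-coated coverglasses) exposed to ligand at 100 µM. Contraction rate was recorded by video motion detector under phase-contrast microscopy at 37 °C in 95% air/5% CO₂, 1 min after drug application. The read-out was % reduction of heart rate from representative experiments.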

Rattus norvegicus [6] = organism: Rattus norvegicus; experiment: In vitro effect on intracellular ca++ elevation was determined in comparison to the ATP at 10 uM on rat cardiomyocytes; Ca++ elevation; Not avtive; assay type: functional; in short: as §1
Rattus norvegicus [7] = organism: Rattus norvegicus; experiment: Inhibition of Ca++ elevation was determined in CPX treated cardiac cells in rat; Complete inhibition; assay type: functional, cell-based
Rattus norvegicus [8] = organism: Rattus norvegicus; experiment: Inhibition of Ca++ elevation was determined in PPADS treated cardiac cells in rat; No inhibition; assay type: functional, cell-based
Rattus norvegicus [9] = organism: Rattus norvegicus; experiment: In vitro effect on intracellular ca++ elevation was determined in comparison to the ATP at 10 uM on rat cardiomyocytes; Ca++ elevation; assay type: functional; in short: as §1
Rattus norvegicus [10] = organism: Rattus norvegicus; experiment: Inhibition of Ca++ elevation was determined in PPADS treated cardiac cells in rat; assay type: functional
In short: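 Neonatal rat cardiomyocyte cultures. Cells were incubated 5 min with 100 µM PPADS (P2-R antagonist) before the agonist was added at 100 µM (ATP at 10 µM). Intracellular Ca²⁺ was measured by the indo-1 405/495 nm emission ratio (Grynkiewicz ratio method). Scored as complete inhibition (+), no inhibition (−), or partial.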

Rattus norvegicus [11] = organism: Rattus norvegicus; experiment: Inhibition of Ca++ elevation was determined in CPX treated cardiac cells in rat; Complete inhibition; Complete inhibition; assay type: functional, cell-based
Rattus norvegicus [12] = organism: Rattus norvegicus; experiment: Compound was evaluated 1 min after drug application on rat cardiomyocytes; Not active; assay type: functional; in short: as §2
Rattus norvegicus [13] = organism: Rattus norvegicus; experiment: In vitro effect on intracellular ca++ elevation was determined in comparison to the ATP at 10 uM on rat cardiomyocytes; Ca++ elevation; Not active; assay type: functional; in short: as §1

SMILES	inhibition (Rattus norvegicus [3])	Reduction of heart rate (Rattus norvegicus [5])	Ca2+ elevation (Rattus norvegicus [9])	other results
Cn1c(Sc2ccccc2)nc2c1c(=O)n(CCOP(=O)(O)O)c(=O)n2C	–	–	–	Ca2+ elevation (Rattus norvegicus [1]): inactive
Cn1c(=O)c2c(ncn2CCOP(=O)(O)OP(=O)(O)OP(=O)(O)O)n(C)c1=O	Total inhibition	64%	–	inhibition (Rattus norvegicus [2]): inactive; Ca2+ elevation (Rattus norvegicus [4]): 87 nM
Cn1c(=O)c2c(ncn2CCCOP(=O)(O)O)n(C)c1=O	–	–	–	Ca2+ elevation (Rattus norvegicus [6]): inactive
Cn1cnc2c1c(=O)n(CCOP(=O)(O)OP(=O)(O)OP(=O)(O)O)c(=O)n2C.N.N.N.N	–	3%	54 nM	inhibition (Rattus norvegicus [7]): Total inhibition; inhibition (Rattus norvegicus [8]): inactive
Cn1cnc2c1c(=O)n(CCCOP(=O)(O)OP(=O)(O)OP(=O)(O)O)c(=O)n2C.N.N.N.N	–	–	60 nM	–
Cn1c(=O)c2c(nc(Sc3ccccc3)n2CCOP(=O)(O)O)n(C)c1=O	–	–	–	Ca2+ elevation (Rattus norvegicus [1]): inactive
Nc1ncnc2c1ncn2[C@@H]1O[C@H](COP(=O)(O)OP(=O)(O)OP(=O)(O)O)[C@@H](O)[C@H]1O [ADENOSINE TRIPHOSPHATE]	–	–	–	inhibition (Rattus norvegicus [2]): inactive; Inhibition (Rattus norvegicus [10]): 60%
Cn1c(=O)c2c(nc(Br)n2CCOP(=O)(O)OP(=O)(O)OP(=O)(O)O)n(C)c1=O	–	32%	37 nM	–
Cn1c(=O)c2c(nc(Cl)n2CCOP(=O)(O)O)n(C)c1=O	–	95%	49 nM	inhibition (Rattus norvegicus [2]): inactive
CCOc1nc2c(c(=O)n(C)c(=O)n2C)n1CCOP(=O)(O)O	–	–	–	Ca2+ elevation (Rattus norvegicus [1]): inactive
Cn1cnc2c1c(=O)n(CCOP(=O)(O)O)c(=O)n2C.N.N	Total inhibition	10%	61 nM	inhibition (Rattus norvegicus [11]): Total inhibition
Cn1c(=O)c2c(nc(Cl)n2CCOP(=O)(O)OP(=O)(O)OP(=O)(O)O)n(C)c1=O	Total inhibition	28%	29 nM	inhibition (Rattus norvegicus [2]): inactive
Cn1c(Br)nc2c1c(=O)n(CCOP(=O)(O)O)c(=O)n2C	Total inhibition	–	80 nM	inhibition (Rattus norvegicus [2]): inactive; NA (Rattus norvegicus [12]): inactive
CCOc1nc2c(c(=O)n(C)c(=O)n2C)n1CCOP(=O)(O)OP(=O)(O)OP(=O)(O)O	–	–	–	Ca2+ elevation (Rattus norvegicus [6]): inactive
Cn1c(Br)nc2c1c(=O)n(CCOP(=O)(O)OP(=O)(O)OP(=O)(O)O)c(=O)n2C	Total inhibition	50%	94 nM	–
Cn1c(=O)c2c(ncn2CCOP(=O)(O)O)n(C)c1=O	Total inhibition	16%	80 nM	inhibition (Rattus norvegicus [7]): Total inhibition
Cn1cnc2c1c(=O)n(CCCOP(=O)(O)O)c(=O)n2C	–	–	–	Ca2+ elevation (Rattus norvegicus [6]): inactive
Cn1c(=O)c2c(nc(Sc3ccccc3)n2CCOP(=O)(O)OP(=O)(O)OP(=O)(O)O)n(C)c1=O	–	–	–	Ca2+ elevation (Rattus norvegicus [1]): inactive
Cn1c(=O)c2c(ncn2CCCOP(=O)(O)OP(=O)(O)OP(=O)(O)O)n(C)c1=O	–	–	–	Ca2+ elevation (Rattus norvegicus [13]): inactive
Cn1c(=O)c2c(nc(Br)n2CCOP(=O)(O)O)n(C)c1=O	–	17%	54 nM	–
